Assay results from ChEMBL document CHEMBL1157211, “Carbamoyl tetrazoles as inhibitors of endocannabinoid inactivation: a critical revisitation” (Eur J Med Chem, 2008).

What was measured:
[1] = Inhibition of MAGL mediated [14C]2-arachidonoyl glycerol hydrolysis in african green monkey COS cells; assay type: cell-based; settings: Chlorocebus aethiops
Procedure, shortened: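 The 10,000 g cytosolic fraction of COS cells overexpressing DAGLα was used as the MAGL source. It was incubated with radiolabelled synthetic 2-arachidonoylglycerol (1.0 mCi/mmol) in 50 mM Tris-HCl, pH 7.0, at 37 °C for 20 min. Lipids were then extracted with 2 volumes of chloroform/methanol 2:1 and lyophilized.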

[2] = biological target: T1, Diacylglycerol lipase-alpha (Homo sapiens, UniProt Q9Y4D2); assay: Inhibition of human recombinant DAGLalpha mediated sn-1-[14C]oleoyl-2-arachidonoyl-glycerol hydrolysis to 2-AG overexpressed in COS cells after 20 mins; assay type: cell-based
T1 sequence (Q9Y4D2 whole entry): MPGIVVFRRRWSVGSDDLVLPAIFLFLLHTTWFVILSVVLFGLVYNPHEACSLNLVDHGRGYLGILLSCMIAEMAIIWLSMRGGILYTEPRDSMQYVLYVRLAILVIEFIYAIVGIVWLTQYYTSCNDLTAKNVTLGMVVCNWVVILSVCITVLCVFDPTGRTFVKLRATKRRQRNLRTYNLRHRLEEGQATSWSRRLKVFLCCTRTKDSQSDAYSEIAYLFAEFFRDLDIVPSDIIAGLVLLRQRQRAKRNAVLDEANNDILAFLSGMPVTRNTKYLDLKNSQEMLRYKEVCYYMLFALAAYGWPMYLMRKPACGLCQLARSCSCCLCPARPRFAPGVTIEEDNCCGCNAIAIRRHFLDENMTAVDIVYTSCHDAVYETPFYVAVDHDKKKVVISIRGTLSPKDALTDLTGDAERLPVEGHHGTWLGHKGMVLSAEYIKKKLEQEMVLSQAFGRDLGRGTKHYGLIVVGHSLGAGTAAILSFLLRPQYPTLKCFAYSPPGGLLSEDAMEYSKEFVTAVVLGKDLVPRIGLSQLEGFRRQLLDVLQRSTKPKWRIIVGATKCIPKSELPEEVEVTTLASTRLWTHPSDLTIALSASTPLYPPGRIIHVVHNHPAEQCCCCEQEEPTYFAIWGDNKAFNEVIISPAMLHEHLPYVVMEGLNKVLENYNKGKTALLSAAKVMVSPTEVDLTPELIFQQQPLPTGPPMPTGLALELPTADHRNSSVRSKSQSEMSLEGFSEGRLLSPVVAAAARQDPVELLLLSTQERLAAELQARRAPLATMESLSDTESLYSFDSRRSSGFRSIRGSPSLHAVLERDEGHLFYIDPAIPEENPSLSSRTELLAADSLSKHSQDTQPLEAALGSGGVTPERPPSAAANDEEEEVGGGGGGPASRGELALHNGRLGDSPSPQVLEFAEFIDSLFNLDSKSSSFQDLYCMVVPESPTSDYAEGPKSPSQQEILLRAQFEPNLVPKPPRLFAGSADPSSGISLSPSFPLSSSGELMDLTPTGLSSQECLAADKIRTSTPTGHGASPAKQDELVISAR
Procedure, shortened: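 COS cells overexpressing DAGLα were harvested in Tris-HCl pH 7, Dounce-homogenized and spun at 800 g then 10 000 g at 4 °C. The 10 000 g membrane fraction was incubated with sn-1-[14C]oleoyl-2-arachidonoyl-glycerol in 50 mM Tris-HCl with 1 mM CaCl2, pH 7.0, for 20 min at 37 °C. Lipids were extracted with CHCl3/MeOH 2:1 and separated by silica TLC (CHCl3/MeOH/NH4OH 85/15/1). [14C]Oleic acid bands were β-counted.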

[3] = biological target: T2, Fatty-acid amide hydrolase 1 (Rattus norvegicus, UniProt P97612); assay: Inhibition of FAAH mediated [14C]anandamide hydrolysis in rat brain after 30 mins; assay type: tissue-based
T2 sequence (P97612 whole entry): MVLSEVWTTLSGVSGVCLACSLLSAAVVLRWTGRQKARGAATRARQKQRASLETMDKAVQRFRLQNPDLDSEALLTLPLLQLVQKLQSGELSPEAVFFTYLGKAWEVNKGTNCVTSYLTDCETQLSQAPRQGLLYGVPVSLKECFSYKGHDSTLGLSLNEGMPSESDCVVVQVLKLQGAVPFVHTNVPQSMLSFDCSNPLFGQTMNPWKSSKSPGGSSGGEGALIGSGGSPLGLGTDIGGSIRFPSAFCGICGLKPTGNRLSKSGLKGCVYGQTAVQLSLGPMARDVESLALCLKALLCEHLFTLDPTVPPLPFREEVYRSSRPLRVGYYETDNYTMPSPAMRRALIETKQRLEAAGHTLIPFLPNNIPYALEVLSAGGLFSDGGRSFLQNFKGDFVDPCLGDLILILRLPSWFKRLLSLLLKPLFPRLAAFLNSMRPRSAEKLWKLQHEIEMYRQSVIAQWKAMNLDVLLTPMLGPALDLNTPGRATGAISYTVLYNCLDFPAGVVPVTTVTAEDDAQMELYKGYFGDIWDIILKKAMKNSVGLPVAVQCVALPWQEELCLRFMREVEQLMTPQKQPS
Procedure, shortened: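 Rat brain membranes incubated with test compounds and [14C]anandamide in 50 mM Tris-HCl, pH 9, for 30 min at 37 °C. After extraction with 2 volumes CHCl3/MeOH 2:1, [14C]ethanolamine in the aqueous phase was scintillation-counted. IC50 was taken as the concentration giving 50% inhibition of hydrolysis.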

RBL-2H3 [4] = assay: Inhibition of [14C]anandamide uptake in rat RBL-2H3 cells preincubated 10 mins before addition of [14C]anandamide; assay type: functional, cell-based; design: inhibition (INH): concentration or dose not given beside the values; settings: for IC50: Rattus norvegicus, RBL-2H3
Procedure, shortened: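 Intact RBL-2H3 cells were pre-exposed to inhibitor at varying concentrations for 10 min, then given [14C]anandamide (10,000 cpm) for 90 s at 37 °C. Uptake was taken as the residual label in the medium after CHCl3/CH3OH 2:1 extraction, read by scintillation counting of the organic phase. Non-specific binding was defined with excess unlabelled anandamide. IC50 was calculated from the inhibition data.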

RBL-2H3 [5] = assay: Inhibition of [14C]anandamide uptake in rat RBL-2H3 cells at 0.1 uM preincubated 10 mins before addition of [14C]anandamide; assay type: functional
Procedure, shortened: (§1)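 RBL-2H3 cells were given inhibitor at 0.1 or 1 µM for 10 min, then [14C]anandamide (10,000 cpm) for 90 s at 37 °C. Uptake was read as residual medium label in the organic extract, and [14C]ethanolamine was counted in the aqueous phase in the same experiment. Results are % inhibition of uptake, N=4.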

RBL-2H3 [6] = assay: Inhibition of [14C]anandamide uptake in rat RBL-2H3 cells at 1 uM preincubated 10 mins before addition of [14C]anandamide; assay type: functional; procedure, shortened: as §1
[7] = biological target: T3, Fatty-acid amide hydrolase 1 (Rattus norvegicus) (UniProt P97612); assay: Inhibition of FAAH mediated [14C]anandamide hydrolysis in rat RBL-2H3 cells at 1 uM after 30 mins
T3 sequence (whole entry): T2 sequence (P97612 whole entry)

[8] = biological target: T3, Fatty-acid amide hydrolase 1 (Rattus norvegicus); assay: Inhibition of FAAH mediated [14C]anandamide hydrolysis in rat RBL-2H3 cells at 0.1 uM after 30 mins
Monocyte = assay: Inhibition of anandamide uptake in human monocytes; assay type: functional, cell-based

SMILES | IC50 [1] [µM] | IC50 [2] [µM] | IC50 [3] [µM] | IC50 (RBL-2H3 [4]) [µM] | inhibition (INH) (RBL-2H3 [4]) [%] | inhibition at 0.1 µM (RBL-2H3 [5]) [%] | inhibition at 1 µM (RBL-2H3 [6]) [%] | inhibition [7] [%] | inhibition [8] [%] | IC50 (Monocyte) [µM]
CN(C)C(=O)n1nnc(Cc2ccc(-c3ccccc3)cc2)n1 | 0.02 | 0.51 | 0.033 | 0.998 |  |  |  |  |  | 
CN(C)C(=O)n1nnc(CNC(=O)c2ccc(-c3ccccc3)cc2)n1 | > 10 | > 10 | 0.006 | 0.985 |  |  |  |  |  | 
CN(C)C(=O)n1nnc(CNC(=O)CCCCCCc2ccccc2)n1 | > 10 | 10 | 0.0021 | > 10 | 30 |  |  |  |  | 
CN(C)C(=O)n1nnnc1CNC(=O)c1cccc(-c2ccccc2)c1 | 0.85 | 0.34 | 0.032 | 0.09 |  |  |  |  |  | 
CN(C)C(=O)n1nnnc1CCc1ccccc1 | 10 | 10 | 0.0054 | > 10 | 15.8 |  |  |  |  | 
CN(C)C(=O)n1nnc(CNC(=O)c2ccc(N=[N+]=[N-])c(I)c2)n1 | > 10 | 4.4 | 0.025 | > 1 | 9 |  |  |  |  | 
CN(C)C(=O)n1nnnc1CNC(=O)CCCCCCc1ccccc1 | 0.02 | 0.2 | 0.0037 | 0.851 |  |  |  |  |  | 
CN(C)C(=O)n1nnc(CNC(=O)c2cccc(-c3ccccc3)c2)n1 | 10 | > 10 | 0.023 | > 10 | 23 |  |  |  |  | 
CN(C)C(=O)n1nnc(CNC(=O)CCCCCCCc2ccccc2)n1 | 10 | 10 | 0.0032 | > 10 | 18.8 |  |  |  |  | 
CN(C)C(=O)n1nnc(CCc2ccccc2)n1 | 0.48 | 0.6 | 0.0035 | > 10 | 10.9 |  |  |  |  | 
CN(C)C(=O)n1nnnc1CCCc1ccccc1 | 10 | 10 | 0.0027 | > 10 | 18 |  |  |  |  | 
CN(C)C(=O)n1nnnc1Cc1ccc(-c2ccccc2)cc1 | 8.1 | > 10 | 0.0021 | 0.015 |  | 66.5 | 74.2 | 36.7 | 41.1 | 
CN(C)C(=O)n1nnnc1CNC(=O)CCCCCCCc1ccccc1 | 0.04 | 0.57 | 0.01 | > 10 | 37.5 |  |  |  |  | 
CN(C)C(=O)n1nnnc1CNC(=O)c1ccc(N=[N+]=[N-])c(I)c1 | 0.35 | 0.13 | 0.023 | > 1 | 32.4 |  |  |  |  | 
CN(C)C(=O)n1nnc(CCCc2ccccc2)n1 | 0.11 | 0.5 | 0.0032 | > 10 | 16 |  |  |  |  | 
C=CCOc1ccc(CN(C/C=C/c2ccccc2)CCCC)cc1 |  |  |  |  |  |  |  |  |  | 0.09
